Measurements as given in paper PMC12949657 (Journal of medicinal chemistry, 2024).
≈ marks a conversion by molar mass, not a printed value.

Columns and labels:
[1] = test system: Enterococcus faecium NCTC 7171 (ATCC 19434); assay: Antibacterial growth inhibition; assay type: cell-based; conditions: ATCC19434|NCTC7171, read-out: E. faecium MIC
E. faecium = conditions: cited from earlier work
Staphylococcus aureus = assay: MIC assay, S. aureus; assay type: cell-based
[2] = Human plasma protein binding; assay type: in vitro ADME
CYP1A2 = biological target: T1, CYP1A2 (Homo sapiens, UniProt P05177); assay: Human cytochrome P450 inhibition assay, 1A2; assay type: in vitro ADME; conditions: human liver microsomes, 0 – 50 μM
T1 sequence (P05177 1-516): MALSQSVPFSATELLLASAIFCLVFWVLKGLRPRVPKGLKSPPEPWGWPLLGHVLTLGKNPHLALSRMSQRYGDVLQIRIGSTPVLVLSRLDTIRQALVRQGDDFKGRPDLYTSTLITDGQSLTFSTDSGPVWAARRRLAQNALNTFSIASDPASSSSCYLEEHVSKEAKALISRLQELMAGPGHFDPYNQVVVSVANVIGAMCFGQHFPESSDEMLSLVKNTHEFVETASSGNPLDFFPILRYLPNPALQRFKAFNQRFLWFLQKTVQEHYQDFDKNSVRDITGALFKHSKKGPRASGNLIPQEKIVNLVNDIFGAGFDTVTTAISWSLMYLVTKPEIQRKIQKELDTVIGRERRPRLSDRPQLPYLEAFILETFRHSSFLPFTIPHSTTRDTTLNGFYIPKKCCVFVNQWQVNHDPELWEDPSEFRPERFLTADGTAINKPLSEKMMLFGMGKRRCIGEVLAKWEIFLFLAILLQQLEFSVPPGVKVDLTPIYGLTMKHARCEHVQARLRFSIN

[3] = Mouse dose tolerability/proportionality study; assay type: in vivo
CYP2C19 = CYP2C19 (Homo sapiens, UniProt P33261); assay: Human cytochrome P450 inhibition assay, 2C19; assay type: in vitro ADME; conditions: human liver microsomes, 0 – 50 μM
Sequence of CYP2C19 (P33261 whole entry): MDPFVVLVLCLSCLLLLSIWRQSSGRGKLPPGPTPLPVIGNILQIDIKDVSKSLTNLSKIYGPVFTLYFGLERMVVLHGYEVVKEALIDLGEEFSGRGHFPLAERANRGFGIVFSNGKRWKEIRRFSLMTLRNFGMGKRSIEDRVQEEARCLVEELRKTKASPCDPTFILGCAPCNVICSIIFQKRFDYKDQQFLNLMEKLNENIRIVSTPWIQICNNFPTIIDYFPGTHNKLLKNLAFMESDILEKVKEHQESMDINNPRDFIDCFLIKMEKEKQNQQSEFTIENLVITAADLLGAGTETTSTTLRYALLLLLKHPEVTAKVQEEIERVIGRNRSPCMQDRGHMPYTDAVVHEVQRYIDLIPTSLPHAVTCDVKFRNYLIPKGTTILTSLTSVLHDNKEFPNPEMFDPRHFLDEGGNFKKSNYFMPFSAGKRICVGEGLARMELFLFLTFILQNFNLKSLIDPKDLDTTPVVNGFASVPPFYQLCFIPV

E. faecium NCTC 7171 [4] = assay: Minimum bactericidal concentration; assay type: cell-based; conditions: Enterococcus faecium, NCTC7171, read-out: minimal bactericidal concentration (MBC)
In short: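 MBC was taken from the broth microdilution MIC plate. Mid-log E. faecium (OD600 0.2–0.3) was diluted 1:1000 into cation-adjusted Mueller-Hinton II broth with 1% IsoVitaleX, with test compound typically at 200–0.1 μg/mL, and incubated overnight at 37 °C. Wells were mixed, serially diluted 10-fold in DPBS and plated on Mueller-Hinton plus 1% IsoVitaleX agar. Colonies were counted after 2 d at 37 °C.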

[5] = Mouse plasma protein binding; assay type: in vitro ADME
E. faecium EN 2966 = assay: MIC assay, vancomycin-resistant E. faecium EN 2966; assay type: cell-based, Enterococcus faecium
CYP2C9 = CYP2C9 (Homo sapiens, UniProt P11712); assay: Human cytochrome P450 inhibition assay, 2C9; assay type: in vitro ADME; conditions: human liver microsomes, 0 – 50 μM
Sequence of CYP2C9 (P11712 whole entry): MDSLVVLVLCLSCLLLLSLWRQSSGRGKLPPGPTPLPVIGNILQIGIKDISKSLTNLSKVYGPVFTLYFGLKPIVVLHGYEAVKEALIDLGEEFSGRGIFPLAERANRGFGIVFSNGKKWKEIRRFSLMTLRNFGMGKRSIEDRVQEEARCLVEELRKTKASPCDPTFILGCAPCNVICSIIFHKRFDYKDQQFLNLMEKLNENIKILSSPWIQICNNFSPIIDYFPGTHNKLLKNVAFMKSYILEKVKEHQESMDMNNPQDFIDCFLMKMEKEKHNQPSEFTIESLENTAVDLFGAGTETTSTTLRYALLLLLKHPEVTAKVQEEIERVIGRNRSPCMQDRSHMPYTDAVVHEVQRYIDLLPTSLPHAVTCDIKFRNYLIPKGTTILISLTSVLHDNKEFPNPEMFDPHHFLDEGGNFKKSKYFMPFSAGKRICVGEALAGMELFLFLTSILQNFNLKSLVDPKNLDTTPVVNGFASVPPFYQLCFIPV

CYP3A4 = CYP3A4 (Homo sapiens, UniProt P08684); assay: Human cytochrome P450 inhibition assay, 3A4; assay type: in vitro ADME; conditions: human liver microsomes, 0 – 50 μM
Sequence of CYP3A4 (P08684 whole entry): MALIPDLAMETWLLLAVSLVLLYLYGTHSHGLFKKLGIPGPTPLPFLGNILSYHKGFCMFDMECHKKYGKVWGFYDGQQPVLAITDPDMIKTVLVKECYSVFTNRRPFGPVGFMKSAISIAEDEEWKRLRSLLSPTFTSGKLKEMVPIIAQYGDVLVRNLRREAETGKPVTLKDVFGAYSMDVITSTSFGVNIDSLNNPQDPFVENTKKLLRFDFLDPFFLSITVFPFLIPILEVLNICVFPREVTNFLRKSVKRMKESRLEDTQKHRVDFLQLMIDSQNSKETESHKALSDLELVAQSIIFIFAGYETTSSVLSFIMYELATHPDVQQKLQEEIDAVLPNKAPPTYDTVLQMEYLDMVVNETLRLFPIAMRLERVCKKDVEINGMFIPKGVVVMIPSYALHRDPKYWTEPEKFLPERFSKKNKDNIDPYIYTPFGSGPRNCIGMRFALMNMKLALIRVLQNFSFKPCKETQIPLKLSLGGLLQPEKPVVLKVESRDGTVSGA

E. faecium NCTC 7171 [6] = assay: Griess assay for intrabacterial NO release; assay type: cell-based, Enterococcus faecium; conditions: 100 μM, 24 h and 48 h
In short: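 E. faecium NCTC 7171 was started from a single colony in Mueller-Hinton medium and grown to OD600 0.4. The culture was split into untreated, test compound (100 μM) and DEA-NONOate (100 μM) batches. At 24 h and 48 h, samples were centrifuged and supernatants mixed with fresh Griess reagent for 30 min at rt. A548 was read, and nitrite was estimated against sodium nitrite standards (50–0.78 μM, 2-fold, in Mueller-Hinton).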

Acinetobacter baumannii = assay: MIC assay, A. baumannii; assay type: cell-based
Pseudomonas aeruginosa = assay: MIC assay, P. aeruginosa; assay type: cell-based
CYP2D6 = CYP2D6 (Homo sapiens, UniProt P10635); assay: Human cytochrome P450 inhibition assay, 2D6; assay type: in vitro ADME; conditions: human liver microsomes, 0 – 50 μM
Sequence of CYP2D6 (P10635 whole entry): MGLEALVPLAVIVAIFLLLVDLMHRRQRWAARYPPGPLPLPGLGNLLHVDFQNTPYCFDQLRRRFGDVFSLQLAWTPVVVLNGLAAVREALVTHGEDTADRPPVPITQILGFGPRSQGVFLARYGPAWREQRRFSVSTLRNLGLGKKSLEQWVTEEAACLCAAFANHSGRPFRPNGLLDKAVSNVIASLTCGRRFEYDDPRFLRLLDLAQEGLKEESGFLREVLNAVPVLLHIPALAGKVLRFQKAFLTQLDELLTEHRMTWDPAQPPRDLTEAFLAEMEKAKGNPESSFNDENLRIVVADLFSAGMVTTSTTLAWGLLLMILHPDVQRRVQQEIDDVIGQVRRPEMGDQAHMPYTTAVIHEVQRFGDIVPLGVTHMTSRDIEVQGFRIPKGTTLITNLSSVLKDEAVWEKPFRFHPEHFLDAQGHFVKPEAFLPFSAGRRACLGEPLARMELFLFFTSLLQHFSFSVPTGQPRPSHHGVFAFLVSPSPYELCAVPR

Klebsiella pneumoniae = assay: MIC assay, K. pneumoniae; assay type: cell-based
[7] = Mouse snapshot 5 h PK study; assay type: in vivo; conditions: female, CD-1, mouse, plasma, po, 25 mg/kg
In short: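 Two female CD-1 mice received a single oral 25 mg/kg dose in 5% DMA/60% PEG300/35% D5W. Blood was collected into K2EDTA pre-dose and at 0.5, 1, 3 and 5 h, kept on ice, and spun to plasma stored at −80 °C. Quantitation was by LC-MS/MS against plasma standard curves (1/x² weighting) after acetonitrile/methanol precipitation with verapamil internal standard. AUC was calculated by trapezoidal integration.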

SMILES: O=C(NNC(=O)c1cc2ccccc2s1)c1ccc([N+](=O)[O-])o1 [JSF-2827, N'-(benzo[b]thiophene-2-carbonyl)-5-nitrofuran-2-carbohydrazide]
- MIC [1]: 0.75 µM (≈ 0.248 µg/mL)

SMILES: O=C1CN(/N=C/c2ccc([N+](=O)[O-])o2)C(=O)N1 [nitrofurantoin]
- in vitro efficacy versus E. faecium (E. faecium): limited in vitro efficacy

SMILES: O=C(NNC(=O)c1sc2cc(Cl)ccc2c1Cl)c1ccc([N+](=O)[O-])o1 [JSF-3269]
- MIC (Staphylococcus aureus): 16 µM (≈ 6.4 µg/mL)
- binding to human plasma [2]: 99.3%
- inhibition of human cytochrome P450 1A2 (CYP1A2): not a significant inhibitor
- exposure (AUC0-24h) dose proportionality ([3]; mice, 50, 150 and 300 mg/kg po): appeared to plateau between 150 and 300 mg/kg
- dose tolerability ([3]; mice, doses up to the highest level tested of 300 mg/kg po): tolerated
- inhibition of human cytochrome P450 2C19 (CYP2C19): not a significant inhibitor
- MBC (E. faecium NCTC 7171 [4]): 7.7 to 15 µM (≈ 3.08 to 6 µg/mL)
- MIC [1]: 1.9 to 3.8 µM (≈ 0.76 to 1.52 µg/mL)
- binding to mouse plasma [5]: 99.99%
- MIC (E. faecium EN 2966): the same MIC as versus the NCTC 7171 strain
- inhibition of human cytochrome P450 2C9 (CYP2C9): not a significant inhibitor
- inhibition of human cytochrome P450 3A4 (CYP3A4): not a significant inhibitor
- intracellular release of NO• (nitrite in supernatant) (E. faecium NCTC 7171 [6]): no evidence was found to support the intracellular release of NO•
- MIC (Acinetobacter baumannii): > 120 µM
- MIC (Pseudomonas aeruginosa): > 120 µM
- inhibition of human cytochrome P450 2D6 (CYP2D6): not a significant inhibitor
- MIC (Klebsiella pneumoniae): > 120 µM

SMILES: O=C(NNC(=O)c1cc2cc(Cl)cc(Cl)c2s1)c1ccc([N+](=O)[O-])o1 [Compound 22]
- AUC(0-t) [7]: 43800 ng·h/mL

SMILES: O=C(NNC(=O)c1cc2cc(C(F)(F)F)cc(Cl)c2s1)c1ccc([N+](=O)[O-])o1 [Compound 25]
- AUC(0-t) [7]: 111000 ng·h/mL
